# ChEMBL document CHEMBL1128250, “Structure-activity studies of 2,3,4,4a,5,9b-hexahydroindeno[1,2-c]pyridines as antispermatogenic agents for male contraception” (1995)
# “And” between values parts separate entries of the source, which are not always exact repeats. Equal values may be shown once.
# What was measured:
# Mus musculus [1] = assay: Tested for its effect on spermatogenic index 3 days after single oral dose (1 mg/kg),; type: functional
# How it was run: (§1)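 CD-1 outbred Swiss albino male mice, 5 per dose, single gavage on day 0 at 10 mL/kg. Vehicle was 0.15 M acetate buffer pH 5, ethanol/Tween-20/water (3:7:90), or 1% Tween-20 in water. CO2 euthanasia 72 h later. Testes weighed and histologically scored (spermatogenic index 0–6). Values are % reduction versus the assay's vehicle control. Positive control was 30 mg/kg of the parent compound. Significance by Dunnett's one-tailed t-test, p < 0.05.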
# Mus musculus [2] = assay: Tested for its effect on testes weight 3 days after single oral dose (90 mg/kg); type: functional, Testis; how it was run: as §1
# Mus musculus [3] = assay: Tested for its effect on mouse testes weight 3 days after single oral dose (10 mg/kg); type: functional, Testis; how it was run: as §1
# Mus musculus [4] = assay: Effect on right testes weight single oral dose of 10 mg/kg was given and the change after 3 hr of dosing was observed.; type: functional, Testis
# How it was run: (§2)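 Male CD-1 outbred Swiss albino mice, single oral gavage in acetate buffer pH 5 (10 mL/kg), 3, 10 or 30 mg/kg, plus vehicle control. Killed on day 1, 3 or 14 after dosing (times are days, not hours). Testes removed, right and left weighed separately, sectioned for histology and scored on a 0–6 spermatogenic index. Body weight change recorded. Mean ± SEM, n = 5; p < 0.05 versus control.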
# Mus musculus [5] = assay: Effect on left testes body weight a single oral dose of 3 mg/kg was given and the change after 1 h of dosing was observed.; type: functional, Testis; how it was run: as §2
# Mus musculus [6] = assay: Tested for its effect on spermatogenic index 3 days after single oral dose (30 mg/kg),; type: functional; how it was run: as §1
# Mus musculus [7] = assay: Tested for its effect on mouse testes weight 3 days after single oral dose (90 mg/kg); type: functional, Testis; how it was run: as §1
# Mus musculus [8] = assay: Effect on spermatogenic index single oral dose of 3 mg/kg was given and the change after 14 hr of dosing was observed; type: functional; how it was run: as §2
# Mus musculus [9] = assay: Effect on left testes weight single oral dose of 30 mg/kg was given and the change after 3 hr of dosing was observed.; type: functional, Testis; how it was run: as §2
# Mus musculus [10] = assay: Effect on right testes weight after 1 hr of dosing was observed.; type: functional, Testis; how it was run: as §2
# Mus musculus [11] = assay: Tested for its effect on mouse testes weight 3 days after single sub cutaneous dose (5 mg/kg); type: functional, Testis
# How it was run: (§3)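 CD-1 outbred Swiss albino male mice, 5 per dose, single subcutaneous injection on day 0 at 10 mL/kg in ethanol/Tween-20/water (3:7:90). Killed 72 h later. Testes weighed and scored for spermatogenic index (0–6). Results are % reduction versus vehicle control. Each assay included a 30 mg/kg positive control. Dunnett's one-tailed t-test, p < 0.05. Oral versus sc route compared by ANOVA.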
# Mus musculus [12] = assay: tested for its effect on spermatogenic index 3 days after single oral dose (3 mg/kg); type: functional
# How it was run: (§4)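 Male CD-1 (ICR)BR outbred Swiss albino mice, 5/dose, single oral gavage dose (10 mL/kg) on day 0 in acetate buffer pH 5 or Tween-20-based vehicle; killed 72 h later. Testis cross-sections scored histologically on a 0–6 spermatogenic index (Sertoli only to >100 late spermatids/tubule). Reported as % reduction versus vehicle control; Dunnett's one-tailed t-test.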
# Mus musculus [13] = assay: tested for its effect on mouse testes weight 3 days after single oral dose (1 mg/kg); type: functional, Testis
# How it was run: (§5)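 Male CD-1 (ICR)BR outbred Swiss albino mice, 5/dose, given one oral gavage dose (10 mL/kg) on day 0 in 0.15 M acetate buffer pH 5, ethanol/Tween-20/water (3:7:90), or 1% Tween-20 in water; vehicle and positive-control groups in each assay. Killed by CO2 72 h later; testes weighed. Expressed as % reduction versus vehicle control; Dunnett's one-tailed t-test.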
# Mus musculus [14] = assay: Effect on left testes body weight single oral dose of 10 mg/kg was given and the change after 1 h of dosing was observed.; type: functional, Testis; how it was run: as §2
# Mus musculus [15] = assay: Effect on left testes body weight single oral dose of 3 mg/kg was given and the change after 3 hr of dosing was observed.; type: functional, Testis; how it was run: as §2
# Mus musculus [16] = assay: Effect on change in body weight single oral dose of 3 mg/kg was given and the change after 14 hr of dosing was observed.; type: functional; how it was run: as §2
# Mus musculus [17] = assay: Effect on right spermatogenic index single oral dose of 10 mg/kg was given and the change after 3 hr of dosing was observed.; type: functional; how it was run: as §2
# Mus musculus [18] = assay: Tested for its effect on mouse testes weight 3 days after single oral dose (1 mg/kg); type: functional, Testis; how it was run: as §1
# Mus musculus [19] = assay: Tested for its effect on mouse testes weight 3 days after single sub cutaneous (10 mg/kg); type: functional, Testis; how it was run: as §3
# Mus musculus [20] = assay: Effect on spermatogenic index single oral dose of 30 mg/kg was given and the change after 1 hr of dosing was observed.; type: functional; how it was run: as §2
# Mus musculus [21] = assay: tested for its effect on testes weight 3 days after single oral dose (30 mg/kg); type: functional, Testis; how it was run: as §5
# Mus musculus [22] = assay: tested for its effect on testes weight 3 days after single sub cutaneous dose (10 mg/kg); type: functional, Testis
# How it was run: (§6)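 CD-1 male mice, 5/dose, injected subcutaneously once (10 mL/kg) on day 0 in ethanol/Tween-20/water (3:7:90); vehicle and positive controls included. Killed by CO2 after 72 h; testes weighed and sectioned, with histology scored as a 0–6 spermatogenic index. Both read-outs given as % reduction from control; Dunnett's one-tailed t-test.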
# Mus musculus [23] = assay: Effect on left testes body weight single oral dose of 10 mg/kg was given and the change after 3 hr of dosing was observed.; type: functional, Testis; how it was run: as §2
# Mus musculus [24] = assay: Effect on spermatogenic index single oral dose of 30 mg/kg was given and the change after 3 hr of dosing was observed.; type: functional; how it was run: as §2
# Mus musculus [25] = assay: Effect on change in body weight single oral dose of 10 mg/kg was given and the change after 14 hr of dosing was observed.; type: functional; how it was run: as §2
# Mus musculus [26] = assay: Tested for its effect on mouse testes weight 3 days after single sub cutaneous dose (30 mg/kg); type: functional, Testis; how it was run: as §3
# Mus musculus [27] = assay: tested for its effect on mouse testes weight 3 days after single oral dose (3 mg/kg); type: functional, Testis; how it was run: as §5
# Mus musculus [28] = assay: tested for its effect on spermatogenic index 3 days after single sub cutaneous dose (10 mg/kg); type: functional; how it was run: as §6
# Mus musculus [29] = assay: Effect on left testes body weight single oral dose of 10 mg/kg was given and the change after 14 hr of dosing was observed.; type: functional, Testis; how it was run: as §2
# Mus musculus [30] = assay: Tested for its effect on spermatogenic index 3 days after single oral dose (30 mg/kg); type: functional; how it was run: as §1
# Mus musculus [31] = assay: Effect on spermatogenic index single oral dose of 3 mg/kg was given and the change after 3 hr of dosing was observed.; type: functional; how it was run: as §2
# Mus musculus [32] = assay: Effect on left testes weight single oral dose of 30 mg/kg was given and the change after 1 hr of dosing was observed.; type: functional, Testis; how it was run: as §2
# Mus musculus [33] = assay: Tested for its effect on spermatogenic index 3 days after single sub cutaneous dose (10 mg/kg); type: functional
# How it was run: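 Single subcutaneous injection, 10 mL/kg, to male CD-1 mice (5 per dose) in ethanol/Tween-20/water (3:7:90, v/v/v) on day 0. Mice were killed at 72 h; testes were weighed and histology scored for spermatogenic index (0–6). Results are % reduction from the vehicle control, with a 30 mg/kg positive control group. Dunnett's one-tailed t-test.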
# Mus musculus [34] = assay: tested for its effect on spermatogenic index 3 days after single oral dose (30 mg/kg); type: functional; how it was run: as §4
# Mus musculus [35] = assay: tested for its effect on spermatogenic index 3 days after single oral dose (1 mg/kg); type: functional; how it was run: as §4
# Mus musculus [36] = assay: Effect on right testes weight single oral dose of 30 mg/kg was given and the change after 1 hr of dosing was observed; type: functional, Testis; how it was run: as §2
# Mus musculus [37] = assay: Tested for its effect on spermatogenic index 3 days after single oral dose (90 mg/kg); type: functional; how it was run: as §1
structure (smiles),measurement,setting,value
CCN1CC[C@H]2[C@H](c3ccc(C)cc3)c3cc(C)ccc3[C@H]2C1.Cl,Reduction,Mus musculus [1],7%
same,Reduction,Mus musculus [2],4%
same,Reduction,Mus musculus [3],10%
same,Spermatogenic index,Mus musculus [4],5.1
same,Testes weight,Mus musculus [4],112.3 mg
same,Testes weight,Mus musculus [5],96.9 mg
same,Reduction,Mus musculus [6],9%
same,Reduction,Mus musculus [7],10%
same,Spermatogenic index,Mus musculus [8],6
same,Testes weight,Mus musculus [9],78.2 mg
same,Change in body weight,Mus musculus [10],3.22 g
same,Reduction,Mus musculus [11],5%
same,Reduction,Mus musculus [12],31%
same,Reduction,Mus musculus [13],25%
same,Testes weight,Mus musculus [14],88.5 mg
same,Testes weight,Mus musculus [15],106.1 mg
same,Change in body weight,Mus musculus [16],3.62 g
same,Spermatogenic index,Mus musculus [17],3.5
same,Reduction,Mus musculus [18],11%
same,Reduction,Mus musculus [19],-3%
same,Spermatogenic index,Mus musculus [20],4.4
same,Reduction,Mus musculus [21],43%
same,Reduction,Mus musculus [22],12%
same,Testes weight,Mus musculus [23],107.8 mg
same,Spermatogenic index,Mus musculus [24],3
same,Change in body weight,Mus musculus [25],3.18 g
same,Reduction,Mus musculus [26],14%
same,Reduction,Mus musculus [27],13%
same,Reduction,Mus musculus [28],41%
same,Testes weight,Mus musculus [29],101.6 mg
same,Reduction,Mus musculus [30],50% and 39%
same,Spermatogenic index,Mus musculus [31],5.8
same,Testes weight,Mus musculus [32],92.8 mg
same,Reduction,Mus musculus [33],0% and 10%
same,Reduction,Mus musculus [34],62%
same,Reduction,Mus musculus [35],59%
same,Testes weight,Mus musculus [36],93.9 mg
same,Reduction,Mus musculus [37],-9%
